# Experimental data: ChEMBL document CHEMBL3217694, “Diaryl- and triaryl-pyrrole derivatives: inhibitors of the MDM2-p53 and MDMX-p53 protein-protein interactions†Electronic supplementary information (ESI) available: Experimental details for compound synthesis, analytical data for all compounds and intermediates. Details for the biological …” (Medchemcomm, 2013)
# The source made the active and inactive calls. The calls are words filed in the database; no cut-off is given here.
# Tests used:
# [1] = biological target: E3 ubiquitin-protein ligase Mdm2 (Homo sapiens, UniProt Q00987); assay: Inhibition of MDM2-p53 interaction (unknown origin) by ELISA
# How it was run: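 MDM2–p53 ELISA protein–protein binding assay; IC50 values were determined in follow-up concentration–response testing.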
# [2] = biological target: T1, E3 ubiquitin-protein ligase Mdm2/Cellular tumor antigen p53/Protein Mdm4 (Homo sapiens) (UniProt P04637+Q00987+O15151); assay: Inhibition of MDM2/MDMX-p53 interaction in human A2780 CP70 cells expressing p53 mutant gene assessed as induction of p21 protein expression at 0.2 to 5 uM after 4 hrs by western blot analysis; format: cell-based
# T1 sequence (O15151 whole entry, looked up): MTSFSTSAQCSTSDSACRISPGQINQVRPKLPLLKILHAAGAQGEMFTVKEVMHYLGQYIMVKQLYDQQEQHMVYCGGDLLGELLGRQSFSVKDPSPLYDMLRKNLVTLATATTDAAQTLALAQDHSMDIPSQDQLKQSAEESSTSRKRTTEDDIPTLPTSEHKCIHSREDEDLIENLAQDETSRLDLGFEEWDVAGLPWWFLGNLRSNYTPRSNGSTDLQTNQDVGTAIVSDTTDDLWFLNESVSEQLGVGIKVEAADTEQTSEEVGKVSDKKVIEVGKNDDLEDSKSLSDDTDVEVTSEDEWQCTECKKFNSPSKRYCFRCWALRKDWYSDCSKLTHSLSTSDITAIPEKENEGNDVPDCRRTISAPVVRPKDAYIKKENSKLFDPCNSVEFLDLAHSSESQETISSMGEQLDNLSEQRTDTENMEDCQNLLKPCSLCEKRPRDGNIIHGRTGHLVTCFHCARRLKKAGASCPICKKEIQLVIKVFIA
# T1 sequence (P04637 whole entry, looked up): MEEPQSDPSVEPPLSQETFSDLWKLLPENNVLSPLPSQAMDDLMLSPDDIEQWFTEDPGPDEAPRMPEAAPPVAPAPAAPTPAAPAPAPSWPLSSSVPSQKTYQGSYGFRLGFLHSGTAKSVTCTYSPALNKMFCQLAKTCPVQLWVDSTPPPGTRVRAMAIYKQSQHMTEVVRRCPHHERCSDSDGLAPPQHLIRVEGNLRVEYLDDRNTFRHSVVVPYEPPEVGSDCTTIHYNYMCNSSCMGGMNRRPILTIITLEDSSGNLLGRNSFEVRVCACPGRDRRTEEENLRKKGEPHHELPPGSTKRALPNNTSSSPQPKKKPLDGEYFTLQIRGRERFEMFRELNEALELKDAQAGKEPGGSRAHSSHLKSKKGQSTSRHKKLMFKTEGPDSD
# T1 sequence (Q00987 whole entry, looked up): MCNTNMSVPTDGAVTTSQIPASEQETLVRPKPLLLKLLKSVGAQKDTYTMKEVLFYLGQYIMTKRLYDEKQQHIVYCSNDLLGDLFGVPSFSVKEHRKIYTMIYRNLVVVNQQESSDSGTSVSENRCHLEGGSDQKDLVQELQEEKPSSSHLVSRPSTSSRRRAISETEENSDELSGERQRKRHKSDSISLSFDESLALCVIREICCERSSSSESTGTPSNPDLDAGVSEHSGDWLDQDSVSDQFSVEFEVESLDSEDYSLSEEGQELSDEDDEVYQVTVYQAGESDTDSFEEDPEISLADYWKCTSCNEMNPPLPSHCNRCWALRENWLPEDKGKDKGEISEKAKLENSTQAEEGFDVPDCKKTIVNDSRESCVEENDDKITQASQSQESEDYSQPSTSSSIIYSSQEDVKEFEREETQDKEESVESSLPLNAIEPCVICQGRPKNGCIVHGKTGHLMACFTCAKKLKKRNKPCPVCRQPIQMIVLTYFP
# How it was run: (§1)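 Cell lines with defined MDM2 and p53 status were exposed to increasing compound concentrations for 4 h. p53 pathway activation (p53 and the p53-dependent proteins) was then detected by Western blotting of cell extracts.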
# [3] = biological target: T1, E3 ubiquitin-protein ligase Mdm2/Cellular tumor antigen p53/Protein Mdm4 (Homo sapiens); assay: Inhibition of MDM2/MDMX-p53 interaction in human A2780 CP70 cells expressing p53 mutant gene assessed as induction of p53 protein expression at 0.2 to 5 uM after 4 hrs by western blot analysis; format: cell-based; how it was run: as §1
# [4] = biological target: T1, E3 ubiquitin-protein ligase Mdm2/Cellular tumor antigen p53/Protein Mdm4 (Homo sapiens); assay: Inhibition of MDM2/MDMX-p53 interaction in human A2780 CP70 cells expressing p53 mutant gene assessed as induction of MDM2 protein expression at 0.2 to 5 uM after 4 hrs by western blot analysis; format: cell-based; how it was run: as §1
# [5] = biological target: T1, E3 ubiquitin-protein ligase Mdm2/Cellular tumor antigen p53/Protein Mdm4 (Homo sapiens); assay: Inhibition of MDM2/MDMX-p53 interaction in human A2780 cells expressing wild-type p53 assessed as induction of p21 protein expression at 0.2 to 5 uM after 4 hrs by western blot analysis; format: cell-based; how it was run: as §1
# [6] = biological target: T1, E3 ubiquitin-protein ligase Mdm2/Cellular tumor antigen p53/Protein Mdm4 (Homo sapiens); assay: Inhibition of MDM2/MDMX-p53 interaction in human A2780 cells expressing wild-type p53 assessed as induction of p53 protein expression at 0.2 to 5 uM after 4 hrs by western blot analysis; format: cell-based; how it was run: as §1
# [7] = biological target: T1, E3 ubiquitin-protein ligase Mdm2/Cellular tumor antigen p53/Protein Mdm4 (Homo sapiens); assay: Inhibition of MDM2/MDMX-p53 interaction in human A2780 cells expressing wild-type p53 assessed as induction of MDM2 protein expression at 0.2 to 5 uM after 4 hrs by western blot analysis; format: cell-based; how it was run: as §1
# [8] = biological target: T1, E3 ubiquitin-protein ligase Mdm2/Cellular tumor antigen p53/Protein Mdm4 (Homo sapiens); assay: Inhibition of MDM2/MDMX-p53 interaction in human SJSA-1 cells expressing amplified MDM2 and wild-type p53 assessed as induction of p21 protein expression at 5 uM after 4 hrs by western blot analysis; format: cell-based; how it was run: as §1
# [9] = biological target: T1, E3 ubiquitin-protein ligase Mdm2/Cellular tumor antigen p53/Protein Mdm4 (Homo sapiens); assay: Inhibition of MDM2/MDMX-p53 interaction in human SJSA-1 cells expressing amplified MDM2 and wild-type p53 assessed as induction of p53 protein expression at 5 uM after 4 hrs by western blot analysis; format: cell-based; how it was run: as §1
# [10] = biological target: T1, E3 ubiquitin-protein ligase Mdm2/Cellular tumor antigen p53/Protein Mdm4 (Homo sapiens); assay: Inhibition of MDM2/MDMX-p53 interaction in human SJSA-1 cells expressing amplified MDM2 and wild-type p53 assessed as induction of MDM2 protein expression at 5 uM after 4 hrs by western blot analysis; format: cell-based; how it was run: as §1
Compound,inhibition [1],also measured
N#Cc1ccc(-n2c(-c3ccccc3)cc(C=C3C(=O)NC(=S)NC3=O)c2-c2ccccc2)cc1,Dose-dependent effect,
Cc1cc(/C=C2\C(=O)NC(=S)N(c3ccccc3)C2=O)c(C)n1-c1ccc(Cl)cc1,Dose-dependent effect,
CC(C)(C)c1cc(C=C2C(=O)NC(=S)NC2=O)c(-c2ccccc2)n1-c1ccc(Cl)cc1,Dose-dependent effect,
O=C1NC(=S)NC(=O)C1=Cc1cc(C2CC2)n(-c2ccc(Br)cc2)c1-c1ccccc1,Dose-dependent effect,
OCC(=Cc1cc(-c2ccccc2)n(-c2ccc(Cl)cc2)c1-c1ccccc1)CO,Dose-dependent effect,
O=C1NC(=O)C(=Cc2cc(-c3ccccc3)n(-c3ccc([N+](=O)[O-])cc3)c2-c2ccccc2)C(=O)N1,Dose-dependent effect,
Cc1cc(C=C2C(=O)NC(=S)NC2=O)c(C)n1-c1sc2c(c1C#N)CCCC2,,inhibition [2]: inactive; inhibition [3]: inactive; inhibition [4]: inactive; inhibition [5]: inactive; inhibition [6]: inactive; inhibition [7]: inactive; inhibition [8]: Active; inhibition [9]: Active; inhibition [10]: Active
CC1(C)OC(=O)C(=Cc2cc(-c3ccccc3)n(-c3ccc(Br)cc3)c2-c2ccccc2)C(=O)O1,Dose-dependent effect,
O=C1NC(=S)NC(=O)C1=Cc1cc(C2CC2)n(-c2ccc(Cl)cc2)c1-c1ccccc1,Dose-dependent effect,
CNC(=O)C(=Cc1cc(-c2ccccc2)n(-c2ccc(Cl)cc2)c1-c1ccccc1)C(=O)NC,Dose-dependent effect,
O=C(NCCO)C(=Cc1cc(-c2ccccc2)n(-c2ccc(Cl)cc2)c1-c1ccccc1)C(=O)NCCO,Dose-dependent effect,
O=C1NC(=S)N(c2ccccc2)C(=O)/C1=C/c1cc(-c2ccccc2)n(-c2ccc(Cl)cc2)c1-c1ccccc1,Dose-dependent effect,inhibition [2]: inactive; inhibition [3]: inactive; inhibition [4]: inactive; inhibition [5]: Active; inhibition [6]: inactive; inhibition [7]: Active; inhibition [8]: Active; inhibition [9]: Active; inhibition [10]: Active
O=C1NC(=O)C(=Cc2cc(-c3ccccc3)n(-c3ccc(Cl)cc3)c2-c2ccccc2)C(=O)N1,Dose-dependent effect,
COc1ccc(-n2c(-c3ccccc3)cc(C=C3C(=O)NC(=O)NC3=O)c2-c2ccccc2)cc1,Dose-dependent effect,
Cc1cc(C=C2C(=O)NC(=S)NC2=O)c(C)n1-c1ccc(Cl)cc1,Dose-dependent effect,
O=C1NC(=S)N(c2cccc(Cl)c2)C(=O)/C1=C/c1cc(-c2ccccc2)n(-c2ccc(Cl)cc2)c1-c1ccccc1,Dose-dependent effect,
CC(C)(C)c1ccc(-n2c(-c3ccccc3)cc(C=C3C(=O)NC(=O)NC3=O)c2-c2ccccc2)cc1,Dose-dependent effect,
O=C1NC(=S)NC(=O)C1=Cc1cc(-c2ccccc2)n(-c2ccc(Cl)cc2)c1-c1ccccc1,Dose-dependent effect,inhibition [2]: inactive; inhibition [3]: inactive; inhibition [4]: inactive; inhibition [5]: Active; inhibition [6]: inactive; inhibition [7]: Active; inhibition [8]: Active; inhibition [9]: Active; inhibition [10]: Active
O=C1NC(=S)NC(=O)C1=Cc1cc(-c2ccccc2)n(-c2ccc(Br)cc2)c1C1CC1,Dose-dependent effect,

Compound,inhibition [1],also measured
O=C(O)/C=C/c1cc(-c2ccccc2)n(-c2ccc(Cl)cc2)c1-c1ccccc1,Dose-dependent effect,
N#Cc1ccc(-n2c(-c3ccccc3)cc(C=C3C(=O)NC(=O)NC3=O)c2-c2ccccc2)cc1,Dose-dependent effect,
Cc1ccc(-n2c(C)cc(/C=C3\C(=O)NC(=S)N(c4ccccc4)C3=O)c2C)cc1,Dose-dependent effect,
COC(=O)C(=Cc1cc(-c2ccccc2)n(-c2ccc(Cl)cc2)c1-c1ccccc1)C(=O)OC,Dose-dependent effect,
NC(=O)C(=Cc1cc(-c2ccccc2)n(-c2ccc(Cl)cc2)c1-c1ccccc1)C(N)=O,Dose-dependent effect,
Cc1cc(C=C2C(=O)N(c3ccccc3)C(=S)N(c3ccccc3)C2=O)c(C)n1-c1ccc(Br)cc1,Dose-dependent effect,
Cc1ccc(N2C(=O)/C(=C\c3cc(-c4ccccc4)n(-c4ccc(Cl)cc4)c3-c3ccccc3)C(=O)N(c3ccccc3)C2=S)cc1C,Dose-dependent effect,
O=C1NC(=S)NC(=O)C1=Cc1cc(-c2ccccc2)n(-c2ccc(Cl)cc2)c1C1CC1,Dose-dependent effect,
CCN1C(=O)C(=Cc2cc(-c3ccccc3)n(-c3ccc(Br)cc3)c2-c2ccccc2)C(=O)N(CC)C1=S,Dose-dependent effect,
Cc1ccc(-n2c(C)cc(C=C3C(=O)NC(=S)NC3=O)c2C)cc1,Dose-dependent effect,
CCOC(=O)c1ccc(-n2c(-c3ccccc3)cc(C=C3C(=O)NC(=S)NC3=O)c2-c2ccccc2)cc1,Dose-dependent effect,
O=C1NC(=O)C(=Cc2cc(-c3ccccc3)n(-c3ccc(Br)cc3)c2-c2ccccc2)C(=O)N1,Dose-dependent effect,
CC1(C)OC(=O)C(Cc2cc(-c3ccccc3)n(-c3ccc(Br)cc3)c2-c2ccccc2)C(=O)O1,Dose-dependent effect,
CCN1C(=O)C(=Cc2cc(-c3ccccc3)n(-c3ccc(Cl)cc3)c2-c2ccccc2)C(=O)N(CC)C1=S,Dose-dependent effect,
CC(C)(C)c1cc(C=C2C(=O)NC(=S)NC2=O)c(-c2ccccc2)n1-c1ccc(Br)cc1,Dose-dependent effect,
CCN1C(=O)C(=Cc2cc(-c3ccccc3)n(-c3ccc(Br)cc3)c2-c2ccccc2)C(=O)N(CC)C1=O,Dose-dependent effect,
CN1C(=O)C(=Cc2cc(-c3ccccc3)n(-c3ccc(Cl)cc3)c2-c2ccccc2)C(=O)N(C)C1=S,,IC50 [1]: ND(Insoluble)
O=C1NC(=S)NC(=O)C1=Cc1cc(-c2ccccc2)n(-c2ccc([N+](=O)[O-])cc2)c1-c1ccccc1,Dose-dependent effect,
